From ChEMBL document CHEMBL3763017, “Synthesis and evaluation of dual antiplatelet activity of bispidine derivatives of N-substituted pyroglutamic acids” (Eur J Med Chem, 2016)
The source made the active and inactive calls. No cut-off for these calls is given here.

Columns and labels:
Platelet [1] = test: Inhibition of human platelet adhesion over collagen at 300 uM for 15 mins in presence of Mg2+ by microplate reader analysis; type: functional, cell-based
Method in brief: (§1)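 Wells coated overnight with fibrillar type I collagen and blocked with BSA. Washed platelets (1×10^8/ml) preincubated 15 min at 37 °C with compound or DMSO, then allowed to adhere 1 h at room temperature in Tyrode-HEPES with 1 mM Mg2+ or with Mg2+ replaced by 50 μM EDTA. Adherent cells quantified with p-nitrophenyl phosphate in citrate pH 5.4 (60 min, 25 °C), NaOH stop, A405.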

Platelet [2] = test: Antiplatelet activity in human platelet rich plasma assessed as inhibition of arachidonic acid-induced platelet aggregation up to 300 uM preincubated for 5 mins followed by arachidonic acid stimulation by turbidimetry; type: functional
Plasma [3] = test: Anticoagulant activity in human plasma assessed as thrombin time at 30 to 300 uM; type: functional, cell-free
Method in brief: (§2)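 Human plasma from healthy donors, blood collected in CPD 1:7 and spun twice to give platelet-poor plasma. TT, PT and aPTT determined with commercial kits on a coagulometer. Hirudin 1 μg/ml served as reference anticoagulant; 0.4% DMSO vehicle.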

Platelet [4] = test: Antiplatelet activity in human platelet rich plasma assessed as inhibition of CRP-XL-induced platelet aggregation up to 300 uM preincubated for 5 mins followed by CRP-XL stimulation by turbidimetry; type: functional
Platelet [5] = test: Inhibition of human platelet adhesion over collagen at 30 uM for 15 mins in presence of Mg2+ by microplate reader analysis; type: functional; conditions: 0.25 h; method in brief: as §1
[6] = Antiplatelet activity in human platelet rich plasma assessed as inhibition of U46619-induced platelet aggregation at 30 uM preincubated for 5 mins followed by U46619 stimulation by turbidimetry; type: functional
Method in brief: (§3)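 Human PRP (1×10^8 platelets/ml) from healthy-donor blood spun at 1000 rpm for 10 min. Pre-treated 5 min with compound or 0.4% DMSO vehicle, then agonist added at 37 °C. Light-transmission aggregometry run at least 5–10 min; % aggregation calculated. Single-point screens at 30 μM, n = 3; mean ± SEM.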

Platelet [7] = test: Antiplatelet activity in human platelet rich plasma assessed as inhibition of TRAP-induced platelet aggregation up to 300 uM preincubated for 5 mins followed by TRAP stimulation by turbidimetry; type: functional
Aorta [8] = test: Inhibition of U46619-induced vasocontraction in Sprague-Dawley rat thoracic aoritc rings at 3 and 5 uM; type: functional
[9] = Antiplatelet activity in human platelet rich plasma assessed as inhibition of collagen-induced platelet aggregation preincubated for 5 mins followed by collagen stimulation by turbidimetry; type: functional
[10] = Antiplatelet activity in human platelet rich plasma assessed as inhibition of collagen-induced platelet aggregation at 30 uM preincubated for 5 mins followed by collagen stimulation by turbidimetry; type: functional; method in brief: as §3
Platelet [11] = test: Inhibition of human platelet adhesion over collagen at 30 uM for 15 mins in absence of Mg2+ by microplate reader analysis; type: functional; conditions: 0.25 h; method in brief: as §1
Platelet [12] = test: Inhibition of collagen-induced protein tyrosine phosphorylation in human platelets preincubated at 3 to 100 uM for 5 mins followed by collagen stimulation for 10 mins by Western blot analysis; type: functional, cell-based
Method in brief: (§4)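 Washed human platelets in Tyrode-HEPES pH 7.4 preincubated 5 min at 37 °C with 0.4% DMSO or compound (3–100 μM). Stimulated 10 min with collagen (1 μg/ml) or U46619 (0.25 μg/ml). Stopped with boiling Laemmli buffer; SDS-PAGE and anti-phosphotyrosine (4G10) immunoblot. Three separate experiments.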

Mus musculus [13] = test: Toxicity in Swiss albino mouse assessed as bleeding time at 30 umol/kg, po administered as single dose measured after 4 hrs (reference value: 3.5 +/- 0.3 mins); type: organism-based; conditions: in vivo
Mus musculus [14] = test: Antithrombotic activity in Swiss albino mouse assessed as protection against collagen-epinephrine induced pulmonary thromboembolism at 30 umol/kg, po after 4 hrs; type: functional
Method in brief: (§5)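 Male Swiss albino mice (18–22 g) dosed orally in 0.5% carboxymethyl cellulose 1, 2, 4, 6, 12 or 24 h before challenge. Collagen (150 μg/ml) plus adrenaline (50 μg/ml) injected into the tail vein. Dead or hind-limb-paralysed mice counted over 15 min and expressed as % protection. Ten mice per drug group, five for vehicle.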

Aorta [15] = test: Inhibition of U46619-induced vasocontraction in Sprague-Dawley rat thoracic aoritc rings at 15 uM (reference value: 89.8 +/- 8.5%); type: functional; parameters: scale not given: the % may be the effect or the level left
Mus musculus [16] = test: Antithrombotic activity in ferric chloride-induced Swiss albino mouse arterial thrombosis model assessed as prolonged time to occlusion at 20 umol/kg, po measured after 4 hrs (reference value: 9.5 +/- 0.4 mins); type: functional
Platelet [17] = test: Inhibition of human platelet adhesion over collagen for 15 mins in absence of Mg2+ by microplate reader analysis; type: functional, cell-based; method in brief: as §1
Mus musculus [18] = test: Toxicity in Swiss albino mouse assessed as bleeding time at 30 umol/kg, po administered as single dose measured after 1 hr (reference value: 3.5 +/- 0.3 mins); type: organism-based; conditions: in vivo
Platelet [19] = test: Inhibition of human platelet adhesion over collagen at 300 uM for 15 mins in absence of Mg2+ by microplate reader analysis; type: functional, cell-based; method in brief: as §1
Aorta [20] = test: Inhibition of U46619-induced vasocontraction in Sprague-Dawley rat thoracic aoritc rings at 30 uM (reference value: 89.8 +/- 8.5%); type: functional; parameters: scale not given: the % may be the effect or the level left
Aorta [21] = test: Inhibition of KCl-induced vasocontraction in Sprague-Dawley rat thoracic aoritc rings; type: functional
Mus musculus [22] = test: Antithrombotic activity in ferric chloride-induced Swiss albino mouse arterial thrombosis model assessed as prolonged time to occlusion at 30 umol/kg, po measured after 4 hrs (reference value: 9.5 +/- 0.4 mins); type: functional
Plasma [23] = test: Anticoagulant activity in human plasma assessed as activated partial thromboplastin time at 30 to 300 uM; type: functional, cell-free; method in brief: as §2
[24] = Antiplatelet activity in human platelet rich plasma assessed as inhibition of arachidonic acid-induced platelet aggregation at 300 to 500 uM preincubated for 5 mins followed by arachidonic acid stimulation by turbidimetry; type: functional
Platelet [25] = test: Inhibition of human platelet adhesion over collagen for 15 mins in presence of Mg2+ by microplate reader analysis; type: functional, cell-based; method in brief: as §1
Platelet [26] = test: Antiplatelet activity in human platelet rich plasma assessed as inhibition of ADP-induced platelet aggregation up to 300 uM preincubated for 5 mins followed by ADP stimulation by turbidimetry; type: functional
Plasma [27] = test: Anticoagulant activity in human plasma assessed as prothrombin time at 30 to 300 uM; type: functional, cell-free; method in brief: as §2
Mus musculus [28] = test: Antithrombotic activity in Swiss albino mouse assessed as protection against collagen-epinephrine induced pulmonary thromboembolism at 30 umol/kg, po after 1 hr; type: functional; method in brief: as §5
Platelet [29] = test: Inhibition of U46619-induced protein tyrosine phosphorylation in human platelets preincubated at 3 to 100 uM for 5 mins followed by U46619 stimulation for 10 mins by Western blot analysis; type: functional, cell-based; method in brief: as §4
Platelet [30] = test: Antiplatelet activity in human platelet rich plasma assessed as inhibition of ristocetin-induced platelet aggregation up to 300 uM preincubated for 5 mins followed by ristocetin stimulation by turbidimetry; type: functional
[31] = Antiplatelet activity in human platelet rich plasma assessed as inhibition of U46619-induced platelet aggregation preincubated for 5 mins followed by U46619 stimulation by turbidimetry; type: functional

O=C([C@@H]1CCC(=O)N1Cc1ccccc1Br)N1CC2CC(CN(Cc3ccccc3)C2)C1
inhibition (Platelet [1]): Active
inhibition (Platelet [2]): inactive
Activity (Plasma [3]): inactive
inhibition (Platelet [4]): inactive
inhibition at 30 µM (Platelet [5]): 27%
inhibition at 30 µM [6]: 79%
inhibition (Platelet [7]): inactive
inhibition (Aorta [8]): inactive
IC50 [9]: 1.7 µM
inhibition at 30 µM [10]: 86%
inhibition at 30 µM (Platelet [11]): 27%
inhibition (Platelet [12]): Active
Time (Mus musculus [13]): 4.3 min
Activity (Mus musculus [14]): 60%
Activity (Aorta [15]): 21.8%
Time (Mus musculus [16]): 13.3 min
inhibition (Platelet [17]): Dose-dependent effect
Time (Mus musculus [18]): 3.4 min
inhibition (Platelet [19]): Active
Activity (Aorta [20]): 14.2%
inhibition (Aorta [21]): inactive
Time (Mus musculus [22]): 20 min
Activity (Plasma [23]): inactive
inhibition (INH) [24]: 50%
inhibition (Platelet [25]): Dose-dependent effect
inhibition (Platelet [26]): inactive
Activity (Plasma [27]): inactive
Activity (Mus musculus [28]): 40%
inhibition (Platelet [29]): Active
inhibition (Platelet [30]): inactive
IC50 [31]: 7.7 µM

O=C([C@@H]1CCC(=O)N1Cc1ccccc1)N1CC2CC(CN(Cc3ccccc3)C2)C1
inhibition at 30 µM [10]: 44%
Activity (Mus musculus [28]): 30%

CC(C)(C)OC(=O)N1CC2CC(C1)CN(C(=O)[C@@H]1CCC(=O)N1Cc1ccccc1Br)C2
inhibition at 30 µM [10]: 2%
Activity (Mus musculus [28]): 50%

Cc1ccc(CN2C(=O)CC[C@H]2C(=O)N2CC3CC(CN(Cc4ccc(Br)cc4)C3)C2)cc1
inhibition at 30 µM [6]: 52%
inhibition at 30 µM [10]: 61%
Activity (Mus musculus [28]): 50%

Cc1ccc(CN2C(=O)CC[C@H]2C(=O)N2CC3CC(CN(C(=O)c4ccccc4)C3)C2)cc1
inhibition at 30 µM [10]: 20.5%
Activity (Mus musculus [28]): 40%

CC(C)(C)OC(=O)N1CC2CC(C1)CN(C(=O)[C@@H]1CCC(=O)N1Cc1ccccc1)C2
inhibition at 30 µM [10]: 6%
Activity (Mus musculus [28]): 40%

Cc1ccc(CN2C(=O)CC[C@H]2C(=O)N2CC3CC(CN(Cc4ccccc4)C3)C2)cc1
inhibition at 30 µM [10]: 7%
Activity (Mus musculus [28]): 25%

Cc1ccc(CN2C(=O)CC[C@H]2C(=O)N2CC3CC(CN(Cc4ccccc4Br)C3)C2)cc1
inhibition at 30 µM [6]: 70%
inhibition at 30 µM [10]: 67%
Activity (Mus musculus [28]): 30%

COc1ccc(CN2C(=O)CC[C@H]2C(=O)N2CC3CC(CN(C(=O)OC(C)(C)C)C3)C2)cc1
inhibition at 30 µM [10]: 10%
Activity (Mus musculus [28]): 45%

CC(C)(C)OC(=O)N1CC2CC(C1)CN(C(=O)[C@@H]1CCC(=O)N1Cc1ccc(C#N)cc1)C2
inhibition at 30 µM [10]: 11%
Activity (Mus musculus [28]): 55%

O=C(c1ccccc1)N1CC2CC(C1)CN(C(=O)[C@@H]1CCC(=O)N1Cc1ccccc1Br)C2
inhibition at 30 µM [10]: 25.6%
Activity (Mus musculus [28]): 60%

COc1ccc(CN2C(=O)CC[C@H]2C(=O)N2CC3CC(CN(Cc4ccccc4)C3)C2)cc1
inhibition at 30 µM [10]: 10%
Activity (Mus musculus [28]): 30%
